# System: E. coli BW25113 ΔtolC growth inhibition, OD615
# Test: growth inhibitors of E. coli tolC mutant, dose response, strain BW25113 ΔtolC::kan (AID 617)
# Outline: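 Test system: E. coli BW25113 ΔtolC::kan bacteria / Buffer or medium: kanamycin-containing LB broth, 50 µg/mL / Compound: serial dilution series of compound / Incubation: bacterial growth with compound for 20 h, 37 °C / Measured by: OD615 / Read-out basis: growth-inhibition IC50 from four-parameter logistic curve, bounds set to 0% and 100%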
row,Compound,IC50 [µM]
1,N#CCSc1n[nH]c2nc3c(c(=O)n12)C1(CCCC1)Cc1ccccc1-3,4.21
2,Clc1ccc(OCCN2CCN(c3ncnc4sccc34)CC2)cc1,16.1
3,COc1ccc(-c2nc(-c3cccs3)c(-c3cccs3)[nH]2)cc1O,6.09
4,CCn1cc(C(=O)O)c(=O)c2cc(OC)ccc21,9.67
5,CC1=CC(C)(C)N(C(=O)CSc2nnc(-c3ccccc3)o2)c2ccc(C)cc21,16.3
6,Fc1ccc(C(c2ccc(F)cc2)N2CCN(C/C=C/c3ccccc3)CC2)cc1,9.08
7,CCOC(=O)c1ccc(NC(=O)CCc2nc(-c3ccccc3Cl)no2)cc1,10.4
8,CCn1c(N2CCN(C(=O)C34CC5CC(CC(C5)C3)C4)CC2)nc2ccccc21,17.2
9,Cc1ccc(-c2nnc(N3CCN(c4ccccn4)CC3)c3ccccc23)cc1,4.28
10,Cc1cc(N2CCCCCC2)nc(-c2ccccc2O)n1,13.6
11,COc1ccc(C2(O)CC3CCC(C2)N3c2cc(C)nc(-c3ccccc3)n2)cc1 (stereo not given),11.7
12,Cc1cccc(S(=O)(=O)C(C#N)c2nc3ccccc3nc2N2CC(C)OC(C)C2)c1 (stereo not given),14.4
13,Cc1cccc(-n2ncc3c(N4CCC(C)CC4)ncnc32)c1,13
14,COc1ccc2c(c1)sc1nc(-c3ccccc3)cn12,12.2
15,CCc1nnc(NC(=O)c2cccc(C(=O)Nc3nnc(CC)s3)n2)s1,2.16
16,CC(C)c1ccc(OCc2nc(-c3ccccn3)no2)c(Br)c1,14.9
17,COc1ccc(S(=O)(=O)n2cnc3cc(C)c(C)cc32)cc1C,13.6
18,CCN(c1ccccc1)S(=O)(=O)c1ccc(NCC2COc3ccccc3O2)nc1 (stereo not given),14.8
19,Oc1ccccc1-c1cc(-c2ccc3c(c2)OCCO3)n[nH]1,8.15
20,COc1ccccc1N1CCN(C(=O)c2cc(-c3ccc(C)cc3)on2)CC1,7.85
21,CC1CCc2c(C(=O)Oc3cccc(-n4cnnn4)c3)csc2C1 (stereo not given),20.2
22,CCSC1=C(C#N)C(c2ccc(Cl)cc2)C2=C(CCCC2=O)N1 (stereo not given),8.21
23,O=C(c1ccc(COc2ccc(Cl)cc2)o1)N1CCN(Cc2ccc3c(c2)OCO3)CC1,5.35

row,Compound,IC50 [µM]
1,CCc1nc2sc3ccccc3c(=O)c2c(=O)n1Cc1ccco1,17.1
2,CC(OC(=O)c1ccccc1NCc1ccco1)C(=O)Nc1ncc(Cl)cc1Cl (stereo not given),39.1
3,CC1(C)Cc2c(c(N3CCCC3)nc3sc4c(N5CCN(CCO)CC5)ncnc4c23)CO1,18.1
4,CC1=C(C(=O)OC(C)C)C(c2c[nH]c3ccccc23)n2ncnc2N1 (stereo not given),6.11
5,COC(=O)c1ccccc1NC(=O)N1c2ccccc2CC1C (stereo not given),14.1
6,Clc1ccc(OCc2nn3c(C4CCCCC4)nnc3s2)cc1,9.82
7,COc1ccc2c(-c3ccccc3)cc(N3CCOCC3)nc2c1,17.9
8,Cn1c(-c2ccccc2)cc2c3no[n+]([O-])c3ccc21,5.09
9,CCc1ccccc1NS(=O)(=O)c1ccc2[nH]cc(C(=O)NCc3ccco3)c(=O)c2c1,22
10,Cc1cc(C)c(C#N)c(SCc2ccc3c(c2)OCO3)n1,24.6
11,COc1ccc(NC(=O)c2ccc(Cl)c(S(=O)(=O)N3CCc4ccccc4C3)c2)cn1,8.1
12,CCOC(=O)c1c(-c2cccs2)csc1NC(=O)CN1CC(C)OC(C)C1 (stereo not given),24.8
13,O=S(=O)(Nc1ncnc2sc3c(c12)CCC3)c1ccc(Cl)s1,5.93
14,CCOc1ccc2nc(NC(=O)CN3CCC(n4nnc5cc(F)ccc54)CC3)sc2c1,15.4
15,COc1ccc(C(=O)Nn2cnc3scc(-c4cccs4)c3c2=O)c(O)c1,3.24
16,O=c1[nH]c(NCCCO)nc2c1C1(CCCC1)Cc1ccccc1-2,8.77
17,COc1ccccc1-c1nnc2sc(COc3ccc(Cl)cc3)nn12,16.4
18,O=C(NC1CCCCC1)c1sc(=S)n2c1[nH]c(=O)c1ccccc12,0.83
19,CN1CCCN(C(=O)Cc2c(Cl)cccc2Cl)c2nc3ccccc3nc21,13.1
20,CSCc1nnc(NC(=O)c2ccc(S(=O)(=O)N(CC(C)C)CC(C)C)cc2)o1,0.3
21,C=CCOC(=O)C(C#N)c1nc2ccccc2nc1N1CCCC1 (stereo not given),8.74
22,COc1c(N2CCNC(C)C2)c(F)cc2c(=O)c(C(=O)O)cn(C3CC3)c12 (stereo not given),< 0.2

# Source: PubChem BioAssay AID617 (SRMLSC, 2007)
